Reference: ChEMBL document CHEMBL1833841, “Synthesis and biological evaluation of a novel class of isatin analogs as dual inhibitors of tubulin polymerization and Akt pathway” (Bioorg Med Chem, 2011)
pIC50: −log10 of the molar value.

Key:
MCF7 = test: Cytotoxicity against human MCF7 cells after 48 hrs by MTS assay; type: functional, cell-based; details: MCF7, 48 h
Method in brief: (§1)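 A549, MCF-7 and UACC903 cells grown in DMEM with 10% FBS at 37°C, 5% CO2. 5×10^3 cells/well were left to adhere 24 h, then treated 48 h with compound (DMSO stock diluted in DMEM, 0.5–50 µM). MTS read at 490 nm and normalized to control. Dose-response fitted as sigmoidal, variable slope. Triplicates from at least two independent experiments.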

HT-29 [1] = test: Cytotoxicity against human HT-29 cells after 48 hrs by MTS assay; type: functional, cell-based; details: HT-29, 48 h
Method in brief: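 HT29 cells maintained in RPMI with 10% FBS. 5×10^3 cells/well were left to adhere 24 h, then exposed 48 h to compound (DMSO stock diluted in DMEM, 0.5–50 µM). MTS absorbance at 490 nm normalized to control. IC50 from sigmoidal variable-slope fit. Triplicates, at least two independent experiments.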

UACC-903 = test: Cytotoxicity against human UACC903 cells after 48 hrs by MTS assay; type: functional, cell-based; details: UACC-903, 48 h; method in brief: as §1
A549 = test: Cytotoxicity against human A549 cells after 48 hrs by MTS assay; type: functional, cell-based; details: A549, 48 h; method in brief: as §1
Bos taurus = species: Bos taurus; test: Inhibition of bovine brain tubulin polymerization at 10 uM after 1 hrs by fluorescence assay
Method in brief: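 Compound at 10 µM final, DMSO as control. Fluorescence (ex 360, em 440 nm) read every 10 s for 1 h at 37°C, duplicate wells.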

HT-29 [2] = test: Induction of apoptosis in human HT-29 cells assessed as early apoptotic cells at 2.5 uM after 24 hrs by PE annexin V and 7-Aminoactinomycin D staining-based flow cytometry (reference value: 1.37%); type: functional
Method in brief: (§2)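 HT29 cells were treated with 1.25–5.0 µM compound or DMSO for 24 h at 37°C, harvested by low-speed centrifugation and washed twice in cold PBS. They were resuspended in binding buffer at 1×10^6 cells/ml, stained with PE annexin V and 7-AAD for 15 min at RT in the dark, and quantified by flow cytometry.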

HT-29 [3] = test: Induction of apoptosis in human HT-29 cells after 24 hrs by PE annexin V and 7-Aminoactinomycin D staining-based flow cytometry; type: functional, cell-based; method in brief: as §2
HT-29 [4] = test: Induction of apoptosis in human HT-29 cells assessed as dead cells at 2.5 uM after 24 hrs by PE annexin V and 7-Aminoactinomycin D staining-based flow cytometry (reference value: 1.33%); type: functional
Method in brief: (§3)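 HT29 cells (RPMI, 10% FBS) treated with 1.25, 2.5 or 5 μM, or DMSO control, for 24 h at 37 °C. Cells then harvested, washed twice in cold PBS and resuspended at 1×10^6 cells/ml in binding buffer. Stained with PE annexin V and 7-AAD for 15 min at RT in the dark, then analysed by flow cytometry. 7-AAD-positive cells counted as dead.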

HT-29 [5] = test: Induction of apoptosis in human HT-29 cells assessed as late apoptosis or necrotic cells at 5 uM after 24 hrs by PE annexin V and 7-Aminoactinomycin D staining-based flow cytometry (reference value: 4.1%); type: functional; method in brief: as §2
HT-29 [6] = test: Induction of apoptosis in human HT-29 cells assessed as viable cells at 1.25 uM after 24 hrs by PE annexin V and 7-Aminoactinomycin D staining-based flow cytometry (reference value: 93.2%); type: functional; details: HT-29, 24 h, read-out: Activity; method in brief: as §2
HT-29 [7] = test: Induction of apoptosis in human HT-29 cells assessed as late apoptosis or necrotic cells at 1.25 uM after 24 hrs by PE annexin V and 7-Aminoactinomycin D staining-based flow cytometry (reference value: 4.1%); type: functional; method in brief: as §2
HT-29 [8] = test: Induction of apoptosis in human HT-29 cells assessed as viable cells at 5 uM after 24 hrs by PE annexin V and 7-Aminoactinomycin D staining-based flow cytometry (reference value: 93.2%); type: functional; details: HT-29, 24 h, read-out: Activity; method in brief: as §2
HT-29 [9] = test: Induction of apoptosis in human HT-29 cells assessed as early apoptotic cells at 1.25 uM after 24 hrs by PE annexin V and 7-Aminoactinomycin D staining-based flow cytometry (reference value: 1.37%); type: functional; method in brief: as §2
HT-29 [10] = test: Induction of apoptosis in human HT-29 cells at 2.5 uM after 24 hrs by PE annexin V and 7-Aminoactinomycin D staining-based flow cytometry; type: functional; method in brief: as §3
HT-29 [11] = test: Induction of apoptosis in human HT-29 cells assessed as increase in caspase 3/7 activation after 24 hrs by fluorescence spectrophotometry relative to control; type: functional; design: concentration or dose not given beside the values
Method in brief: (§4)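 HT29 cells seeded at 1×10^4/well and grown 24 h, then treated 24 h with 1.25–5 µM compound or DMSO. Equal volume of Apo-ONE caspase-3/7 reagent added, shaken 30 s, incubated 2 h at RT. Cleaved-substrate fluorescence read at ex 498/em 521 nm, expressed relative to DMSO cells. Means ± SD, triplicate, one representative experiment.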

HT-29 [12] = test: Induction of apoptosis in human HT-29 cells assessed as late apoptosis or necrotic cells at 2.5 uM after 24 hrs by PE annexin V and 7-Aminoactinomycin D staining-based flow cytometry (reference value: 4.1%); type: functional; method in brief: as §2
HT-29 [13] = test: Induction of apoptosis in human HT-29 cells assessed as increase in caspase 3/7 activation after 24 hrs by fluorescence spectrophotometry; type: functional, cell-based; method in brief: as §4
HT-29 [14] = test: Induction of apoptosis in human HT-29 cells at 1.25 uM after 24 hrs by PE annexin V and 7-Aminoactinomycin D staining-based flow cytometry; type: functional; method in brief: as §3
HT-29 [15] = test: Induction of apoptosis in human HT-29 cells at 5 uM after 24 hrs by PE annexin V and 7-Aminoactinomycin D staining-based flow cytometry (reference value: 6.8%); type: functional; method in brief: as §3
HT-29 [16] = test: Induction of apoptosis in human HT-29 cells assessed as dead cells at 1.25 uM after 24 hrs by PE annexin V and 7-Aminoactinomycin D staining-based flow cytometry (reference value: 1.33%); type: functional; method in brief: as §3
HT-29 [17] = test: Induction of apoptosis in human HT-29 cells assessed as early apoptotic cells at 5 uM after 24 hrs by PE annexin V and 7-Aminoactinomycin D staining-based flow cytometry (reference value: 1.37%); type: functional; method in brief: as §2
HT-29 [18] = test: Induction of apoptosis in human HT-29 cells assessed as dead cells at 5 uM after 24 hrs by PE annexin V and 7-Aminoactinomycin D staining-based flow cytometry (reference value: 1.33%); type: functional; method in brief: as §3
HT-29 [19] = test: Induction of apoptosis in human HT-29 cells assessed as viable cells at 2.5 uM after 24 hrs by PE annexin V and 7-Aminoactinomycin D staining-based flow cytometry (reference value: 93.2%); type: functional; details: HT-29, 24 h, read-out: Activity; method in brief: as §2

## O=C1C(=O)N(Cc2ccc(CBr)cc2)c2c(Br)cc(Br)cc21
MCF7
  pIC50: 4.56
HT-29 [1]
  pIC50: 5.29
UACC-903
  pIC50: 5.58
A549
  pIC50: 5.10

## N#C[Se]CCCCN1C(=O)C(=O)c2cc(Br)cc(Br)c21
MCF7
  pIC50: 5.82
HT-29 [1]
  pIC50: 5.62
UACC-903
  pIC50: 5.04
A549
  pIC50: 5.50

## O=C1C(=O)N(CCCCl)c2c(Br)cc(Br)cc21
MCF7
  pIC50: 4.67
HT-29 [1]
  pIC50: 5.59
UACC-903
  pIC50: 5.07
A549
  pIC50: 5.28

## N#CSCCCN1C(=O)C(=O)c2cc(Br)cc(Br)c21
MCF7
  pIC50: 5.01
HT-29 [1]
  pIC50: 5.49
UACC-903
  pIC50: 5.54
A549
  pIC50: 5.45

## N#C[Se]CCCN1C(=O)C(=O)c2cc(Br)cc(Br)c21
Bos taurus
  inhibition: 63%
MCF7
  pIC50: 5.78
HT-29 [2]
  Activity: 2.25%
HT-29 [3]
  Activity: Dose-dependent effect
HT-29 [4]
  Activity: 1.92%
HT-29 [5]
  Activity: 5.79%
HT-29 [6]
  viability at 1.25 µM: 92.1%
HT-29 [7]
  Activity: 4.45%
HT-29 [8]
  viability at 5 µM: 43.8%
HT-29 [9]
  Activity: 1.94%
HT-29 [10]
  Activity: 10.44%
HT-29 [1]
  pIC50: 5.50
HT-29 [11]
  fold change (FC): 16
HT-29 [12]
  Activity: 6.27%
HT-29 [13]
  Activity: Dose-dependent effect
HT-29 [14]
  Activity: 7.92%
HT-29 [15]
  Activity: 56.28%
UACC-903
  pIC50: 4.66
HT-29 [16]
  Activity: 1.53%
HT-29 [17]
  Activity: 48.6%
A549
  pIC50: 5.46
HT-29 [18]
  Activity: 1.89%
HT-29 [19]
  viability at 2.5 µM: 89.6%

## N#C[Se]Cc1ccc(CN2C(=O)C(=O)c3cc(Br)cc(Br)c32)cc1
MCF7
  pIC50: 5.84
HT-29 [1]
  pIC50: 5.59
UACC-903
  pIC50: 4.92
A549
  pIC50: 5.62
